Bioassay records deposited in PubChem BioAssay by Broad Institute.
PGC1a Ac signal: raises PGC1a acetylation signal in U2OS cells | U2OS PGC1a acetylation AlphaScreen, overnight | activation, % at 15.6 µM | 350,000 compounds, 0.21% hits | AID 651723;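 active = every replicate reaching activation of at least 50%, whatever the mean replicate activation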;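 note: hits raise the AlphaScreen acetylation signal above neutral controls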
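System: Flag-PGC1a/GCN5 U2OS cells | Quantity: 7000 cells/well | Times: Overnight compound treatment, 37 °C | Measured by: AlphaScreen proximity luminescence, anti-acetyl-lysine antibody | Dosing: One concentration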
* hit, by the source's call. These entries were drawn from the full list.

What do the screens show for `COc1ccc(-c2cnc3c(c2)C(=O)N([C@H](C)CO)C[C@H](C)[C@H](CN(C)S(=O)(=O)c2cccs2)O3)cc1`?
PGC1a Ac signal: -49.8

Results for COc1cccc(Cn2c(NCc3cccnc3)nc3c2c(=O)n(C)c(=O)n3C)c1 ?
PGC1a Ac signal: -71.3

How did O=C(NC1CCCCCCC1O)c1ccccc1 (configuration not stated) do in these assays?
PGC1a Ac signal: -57.1

How did COc1ccc(/C=N/Nc2nc3ccccc3[nH]2)c(OC)c1OC do in these assays?
PGC1a Ac signal: -50.3

How did O=C(CCCc1cccs1)NCCc1c[nH]c2ccccc12 do in these assays?
PGC1a Ac signal: -41.5

How did CCC(=O)N[C@H]1CC[C@H](CCNC(=O)Nc2ccc(C(F)(F)F)cc2)O[C@H]1CO do in these assays?
PGC1a Ac signal: -60.3

Results for C/C(=N/NC(=O)CNC(=O)c1ccccn1)c1ccc([N+](=O)[O-])cc1 ?
PGC1a Ac signal: -44.2

What do the screens show for `C#CC(=O)N(c1cccc(OC)c1)C(C(=O)NC1CCCC1)c1cccs1` (configuration not stated)?
PGC1a Ac signal: -93.0

What do the screens show for `CC(C)c1nnc(NC(=O)CCS(=O)(=O)c2nc(-c3cccs3)cc(C(F)(F)F)n2)s1`?
PGC1a Ac signal: 102.8*

How did C[C@H](CO)N1C[C@H](C)[C@H](CN(C)Cc2ccncc2)OCc2cn(nn2)CCCC1=O do in these assays?
PGC1a Ac signal: -59.4

What do the screens show for `CN(c1cccc(NS(=O)(=O)c2cccs2)c1)S(C)(=O)=O`?
PGC1a Ac signal: -50.7

How did O=C(COC(=O)c1ccccc1C(=O)c1ccc(Cl)c([N+](=O)[O-])c1)NC1CCCCCC1 do in these assays?
PGC1a Ac signal: 160.2*

How did CCN(C(=O)CN1CCN(c2ccccc2O)CC1)c1c(N)n(Cc2ccccc2)c(=O)[nH]c1=O do in these assays?
PGC1a Ac signal: -50.3

What do the screens show for `CC(C)CC#Cc1cnc2c(c1)C(=O)N([C@@H](C)CO)C[C@@H](C)[C@H](CN(C)C(=O)c1ccccc1)O2`?
PGC1a Ac signal: -49.2

How did O=C(Cc1ccccn1)N[C@H]1CC[C@H](CCn2cc(-c3ccccc3)nn2)O[C@@H]1CO do in these assays?
PGC1a Ac signal: 76.4*

Results for CCn1c(Oc2ccccc2F)nc2c1c(=O)n(C)c(=O)n2C ?
PGC1a Ac signal: -40.4

What do the screens show for `CCc1ccc(-c2cn3nc(-c4ccccc4)cnc3n2)cc1`?
PGC1a Ac signal: -44.6

What do the screens show for `COc1cccc2c1C(CO)N1C(C#N)C3CC(C(=O)O)C(C1C2)N3C` (configuration not stated)?
PGC1a Ac signal: -66.4

Results for CCOCCCNc1nc2c(c(=O)n(C)c(=O)n2C)n1CCCc1ccccc1 ?
PGC1a Ac signal: -40.3

What do the screens show for `CC(C)(C)NC(=O)c1ccc(Sc2ccccc2)c([N+](=O)[O-])c1`?
PGC1a Ac signal: -80.8

Results for CC(C)c1ccc(/C=N/NC(=O)C2CCCC2)cc1 ?
PGC1a Ac signal: -46.2

What do the screens show for `CCSc1ccccc1C(=O)NCCCn1ccnc1`?
PGC1a Ac signal: -94.6

What do the screens show for `CN(C)CCCNC(=O)CC1C[C@H](C(=O)N2CCCCC2)[C@@]2(CCc3ccccc3)c3[nH]c4ccccc4c3CCN2C1=O` (some centres not stated)?
PGC1a Ac signal: 99.0*

Results for COc1ccc(C#Cc2cnc3c(c2)C(=O)N([C@H](C)CO)C[C@H](C)[C@H](CN(C)S(=O)(=O)c2cccs2)O3)cc1OC ?
PGC1a Ac signal: 61.2*

How did COc1ccc(S(=O)(=O)N(C)C[C@@H]2Oc3cc(C#CC4CC4)ccc3S(=O)(=O)N([C@H](C)CO)C[C@@H]2C)cc1 do in these assays?
PGC1a Ac signal: 56.4*

Results for COc1ccc(C(=O)N/C(=C/c2cccs2)C(=O)NC(C)(C)C)cc1OC ?
PGC1a Ac signal: -67.2

What do the screens show for `COc1cc(CN2C[C@@H]3N[C@H](C2)C3c2ccc(/C=C/c3ccccc3)cc2)cc(OC)c1` (some centres not stated)?
PGC1a Ac signal: 89.1*

Results for COC1(C)CN(Cc2ccccc2Br)[C@H](/C=C/c2ccccc2)[C@H](Cc2ccccc2)O1 (some centres not stated) ?
PGC1a Ac signal: -50.9

Results for CCS(=O)(=O)Nc1ccc2c(c1)C(=O)N(C)C[C@@H](OC)[C@H](C)CN(Cc1ccccn1)[C@@H](C)CO2 ?
PGC1a Ac signal: -44.4

What do the screens show for `CCc1ccc(C(=O)NNC(=O)Cn2c(=O)cnc3ccccc32)cc1`?
PGC1a Ac signal: -40.2

Results for O=C1NC2(CCC3(CC2)OCCO3)NN1c1ccccc1 ?
PGC1a Ac signal: -51.0

Results for O=S(=O)(c1ccc(Cl)cc1)c1snnc1-c1ccccc1 ?
PGC1a Ac signal: -41.8

Results for Cc1ccc(S(=O)(=O)N(C)C[C@@H]2Oc3cc(C#Cc4ccncc4)ccc3S(=O)(=O)N([C@@H](C)CO)C[C@H]2C)cc1 ?
PGC1a Ac signal: -59.6

What do the screens show for `CCN(CC)c1ccc(NC(=O)c2cc(OC)cc(OC)c2)c(C)c1`?
PGC1a Ac signal: 98.6*

Results for COc1ccccc1C(NC(C)=O)c1cc(Cl)c2cccnc2c1O (configuration not stated) ?
PGC1a Ac signal: -46.0

Results for C[C@@H]1CN([C@@H](C)CO)S(=O)(=O)c2ccc(-c3ccccc3)cc2O[C@@H]1CN(C)C(=O)c1ccccc1F ?
PGC1a Ac signal: -42.3

How did CCSc1ccc(NC(=O)c2cccnc2)cc1 do in these assays?
PGC1a Ac signal: 226.4*

Results for COc1ccc(C#Cc2ccc([C@@H]3[C@H](CO)N4CCCCN(C(=O)Nc5ccccc5)C[C@@H]34)cc2)cc1 ?
PGC1a Ac signal: 78.0*

How did O=C(Cc1ccccn1)N[C@@H]1CC[C@@H](CCn2cc(-c3ccccc3)nn2)O[C@H]1CO do in these assays?
PGC1a Ac signal: 133.0*

What do the screens show for `C=CCC1NS(=O)(=O)OC(CCc2ccccc2)C1O` (configuration not stated)?
PGC1a Ac signal: 103.8*

How did CO[C@@H]1CN(C)C(=O)c2ccc(NS(C)(=O)=O)cc2OC[C@@H](C)N(Cc2nccs2)C[C@@H]1C do in these assays?
PGC1a Ac signal: -45.1

What do the screens show for `O=C(Cn1ncc(Cl)c(Cl)c1=O)N1CCN(S(=O)(=O)c2ccc3ccccc3c2)CC1`?
PGC1a Ac signal: -76.7

Results for Cn1c(Cl)cnc1C1CC(=O)c2cc(Cl)ccc2O1 (configuration not stated) ?
PGC1a Ac signal: 71.3*

What do the screens show for `C/C(=N\Nc1nc(C)cc(=O)[nH]1)C1CC1`?
PGC1a Ac signal: -41.0

How did Cc1ccccc1NC1=C/C(=N\S(=O)(=O)c2cccs2)c2ccccc2C1=O do in these assays?
PGC1a Ac signal: -88.0

What do the screens show for `O=C(Cc1ccccn1)NCC[C@H]1CC[C@@H](NC(=O)Nc2ccc(C(F)(F)F)cc2)[C@@H](CO)O1`?
PGC1a Ac signal: -101.6

Results for CC1=C(C(=O)OCc2ccc3c(c2)OCO3)C(c2ccc(Cl)cc2)NC(=O)N1 (configuration not stated) ?
PGC1a Ac signal: -43.3

How did O=C(COC(=O)c1cc[n+]([O-])cc1)Nc1cccc(Cl)c1Cl do in these assays?
PGC1a Ac signal: -48.3

How did O=C(c1ccccc1)C1OC1C(=O)c1ccccc1 (configuration not stated) do in these assays?
PGC1a Ac signal: 76.7*

What do the screens show for `Cc1nnnn1/C(=C\c1ccccc1)C(=O)OCC(=O)Nc1cccc(S(=O)(=O)N(C)C)c1`?
PGC1a Ac signal: 96.4*

What do the screens show for `Cc1ccccc1-c1ccc(C2[C@@H]3CN(S(=O)(=O)c4ccccc4C)C[C@H]2N3)cc1` (some centres not stated)?
PGC1a Ac signal: 92.3*

Results for CO[C@H]1CN(C)C(=O)c2ccc(NS(=O)(=O)c3ccccc3)cc2OC[C@@H](C)N(C(=O)NC(C)C)C[C@@H]1C ?
PGC1a Ac signal: -51.7

How did CC(C)OC(=O)CSc1nc2cccnc2n1-c1ccc(F)cc1 do in these assays?
PGC1a Ac signal: 53.4*
